RORA inh: inhibitors of human nuclear receptor RORA; P35398; CHO-K1 Gal4-RORA LBD luciferase reporter, luminescence; inhibition, % at 10 µM; actives 0.43% (n = 65,000); AID 561;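 active = inhibition above the mean of all tested compounds plus 3 SD, cut at about 52% in these data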;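 also: 0% = RORA-transfected cells with DMSO and 100% = mock-transfected cells lacking RORA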
Target sequence (P35398 whole entry, looked up, the tested form may be a part): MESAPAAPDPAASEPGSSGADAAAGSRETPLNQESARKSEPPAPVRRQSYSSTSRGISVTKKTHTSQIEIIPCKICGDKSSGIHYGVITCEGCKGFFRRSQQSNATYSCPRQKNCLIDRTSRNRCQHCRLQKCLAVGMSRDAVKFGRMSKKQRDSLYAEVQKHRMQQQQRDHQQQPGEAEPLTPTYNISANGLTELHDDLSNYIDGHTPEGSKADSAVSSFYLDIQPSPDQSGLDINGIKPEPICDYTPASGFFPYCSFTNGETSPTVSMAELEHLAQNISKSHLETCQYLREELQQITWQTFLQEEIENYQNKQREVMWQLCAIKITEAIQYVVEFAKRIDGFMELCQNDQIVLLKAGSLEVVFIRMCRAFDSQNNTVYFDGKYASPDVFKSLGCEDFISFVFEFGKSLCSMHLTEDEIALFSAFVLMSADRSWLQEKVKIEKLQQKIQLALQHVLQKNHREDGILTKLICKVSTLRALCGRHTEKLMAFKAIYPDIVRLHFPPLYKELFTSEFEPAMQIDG
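Test system: CHO-K1 cells with Gal4-hRORA LBD fusion and pG5-luc reporter / Compound: single concentration per compound, 10 µM final / Schedule: 20 h compound treatment, 37 °C / Signal: luminescence from basal luciferase reporter expression / Read-out: % inhibition / Control set: mock-transfected cells as 100%, +RORA DMSO cells as 0% / Replicates: tested once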
Numbers without * were called inactive. The sample as a whole holds a higher share of hits than the screen did.

SMILES	RORA inh
COc1ccc(S(=O)(=O)Cc2ccc(C(=O)NCc3ccc(F)cc3)o2)cc1	-14
CCOc1ccc(OCc2ccc(C(=O)OCc3ccccn3)o2)cc1	58*
CCCCNc1cc(C)nc(NCc2ccccc2)n1	57*
CCn1c(SCC(=O)Nc2cccc(NC(C)=O)c2)nnc1C(C)C	23
COCCOC(=O)c1[nH]c2c(c1C)C(=O)C(C(=O)OC)C(C)C2 (stereo not drawn)	-56
CC1(C)CC(=O)C(C=NCC2CCCO2)=C(O)C1 (stereo not drawn)	0
O=C(O)c1cccc(N2CCCC2)c1	3
COc1ccc(NC(=O)c2cc3ccccc3o2)cc1	-53
COc1ccc(N2CCN(CCCNC(=O)CC3Oc4ccc(C)cc4NC3=O)CC2)cc1 (stereo not drawn)	8
O=C1CCCN1CC(CN1CCOCC1)Sc1nc2ccccc2c(=O)n1-c1ccccc1 (stereo not drawn)	17
Cc1cc(C(=O)Nc2cccc(C(=O)O)c2)oc1C	74*
CCOc1ccc(S(=O)(=O)n2cnc3cc(C)c(C)cc32)cc1	66*
COc1nc(N(C#N)CC(N)=O)nc(N2CCCC2)n1	0
Clc1ncn(C23CC4CC(CC(C4)C2)C3)n1	9
CCCCN(C)C(=O)C1CCC(=O)N(c2cc(OC)c(OC)c(OC)c2)C1c1ccc(OC)cc1 (stereo not drawn)	-10
O=C(Nc1nnc(CCc2ccccc2)s1)c1ccco1	-54
CC(=O)N1CCc2cc(C(=O)CN3CCN(C(=O)c4ccco4)CC3)ccc21	-17
O=C1c2ccccc2C(=O)C1c1ccc2ccccc2n1	70*
Cc1cccc(C)c1NC(=O)c1cc(S(=O)(=O)N2CCOCC2)ccc1F	-3
COC(=O)c1ccccc1NC(=O)CN1CCC(NC(=O)c2ccccc2C)CC1	-12
Nc1nc(Cl)nc2c1ncn2[C@H]1C[C@H](O)[C@@H](CO)O1	69*
N#Cc1c(NC(=O)COC(=O)C2CC3C=CC2C3)oc(-c2ccccc2)c1-c1ccccc1 (stereo not drawn)	12
O=C(NCC12CC3CC(CC(C3)C1)C2)c1cc2n(n1)C(C(F)(F)F)CC(c1ccco1)N2 (stereo not drawn)	-5
COc1ccc(C(=O)c2ccccc2)c(O)c1	-10
O=C(C1CC(=O)N(c2ccccc2)C1)N1CCN(C2=NS(=O)(=O)c3ccccc32)CC1 (stereo not drawn)	8
SMILES	RORA inh
O=C(CN(C1CCCCC1)S(=O)(=O)c1ccc(Cl)cc1)NCCCO	16
COc1ccc(C(NC(=O)C(C)(C)C)NC(=O)C(C)(C)C)cc1	25
CCOC(=O)c1c(C)c(C(=O)NCc2ccc3c(c2)OCO3)c(C)n1C	6
O=S1(=O)C=C(Sc2nc3cc(Cl)ccc3o2)c2ccccc21	75*
C/C(N)=C(/C#N)C(=O)COC(=O)c1cc(C)n(-c2ccc(F)cc2)c1C	-67
O=C(NC1CC1)c1ccc(-c2nc3ccccc3s2)s1	81*
O=S1(=O)C=C(Sc2nc3ccccc3s2)c2ccccc21	88*
Cc1cnc(-c2nnc(N(C)C(=O)c3cnccn3)s2)cn1	-18
O=C(Nc1nc(-c2ccc3c(c2)OCO3)cs1)C1CC1	-72
CC1CCCCN1C(=O)C1CC(c2ccc(F)cc2)=NO1 (stereo not drawn)	-49
CCC(C)[C@H](N)c1nnc(SCc2cccc(F)c2)o1 (stereo partly drawn)	-12
CCOc1ccc2nc(N3CCC(C(=O)N4CCN(c5ncccn5)CC4)CC3)sc2c1	-69
Oc1c(CN2CCCCC2)cc(COCc2ccccc2)c2cccnc12	53*
COc1ccc(-c2nnc(SCc3nnc(-c4ccccc4)o3)n2C)cc1OC	-53
CCc1ccc(-n2c(O)cnc2Nc2nc(C)cc(C)n2)cc1	-4
COc1cc(C(=O)NC2=NCCS2)ccc1OCc1c(C)noc1C	5
Cc1nn(-c2nc3ccccc3s2)c(N)c1Sc1ccc(F)cc1	-26
CN(C)c1ccc(NC(=O)c2ccc(COc3cccc(Cl)c3)o2)cc1	-73
COc1ccccc1CNC(=O)C1COc2ccccc2O1 (stereo not drawn)	2
COc1ccc(OC)c(NC(=O)CSc2nnnn2-c2ccc3c(c2)OCO3)c1	80*
CC(=O)N1CCCc2cc(S(=O)(=O)NCc3ccc(C)cc3)ccc21	3
Cc1nc2ccc(S(=O)(=O)NCC(=O)N3CCc4ccccc4C3)cc2s1	-16
COCCCNC(=O)C1CCN(c2nc(C)cc(C)n2)CC1	22
Cc1ccc(NCc2nnc(SCC(=O)N3CCCc4ccccc43)o2)c(C)c1	7
Cc1cccn2c(=O)c3cc(C(=O)N4CCN(c5ccccc5)CC4)n(C)c3nc12	9
SMILES	RORA inh
O=c1c2[nH]c3ccccc3c2ncn1C1CCCCC1	-61
O=C(/C=C\Nc1ccc2c(c1)OCO2)c1ccccn1	85*
c1ccc(CN2CCN(c3nc(-c4ccccc4)nc(-n4ccnc4)n3)CC2)cc1	22
C=C(C)Cn1c(N2CC(C)CC(C)C2)nc2c1c(=O)[nH]c(=O)n2C (stereo not drawn)	8
CCCn1c(N)c(Sc2ccc(Cl)cc2)c(=O)n(CCC)c1=O	-6
Cc1ccccc1S(=O)(=O)Cc1ccc(C(=O)NCCCOC(C)C)o1	17
CCOc1ccc(S(=O)(=O)N2CCN(Cc3ccccc3)CC2)c2cccnc12	3
Clc1nc2sccn2c1/C=N/n1cnc2ccccc21	-52
COCCN(CCOC)c1ncnc2c1cnn2-c1ccc(Cl)cc1	-55
c1ccc(N2CCN(c3ccccc3)C2c2cccs2)cc1	-58
O=C(NCC1CCCO1)c1ccc2nc(N3CCCCC3)sc2c1 (stereo not drawn)	-59
Cn1nc(C(C)(C)C)cc1C(=O)NCc1ccc(N2CCCC2=O)cc1	86*
CCOCCCNCC(=O)N1CCN(S(=O)(=O)c2ccc(C)cc2)CC1	24
O=c1oc2c3c4c(cc2cc1-c1nc2ccccc2[nH]1)CCCN4CCC3	-52
COc1cc(-c2nnc(COc3ccc4ccccc4c3)o2)cc(OC)c1OC	11
CSC1=C(C#N)C(C)CC(=O)N1 (stereo not drawn)	0
Cc1oc(-c2ccc3c(c2)OCCO3)cc1C(=O)O	75*
O=C(Nc1ccc2c(c1)OCO2)Oc1ccccc1	-8
CCC(=O)N1CCc2cc(S(=O)(=O)N3CCc4ccccc4C3)ccc21	17
CCN(c1ccccc1)c1ncnc2c1cnn2-c1ccccc1	-59
CC1=C(C(=O)OC(C)(C)C)C(c2ccco2)C(C#N)=C(N)O1 (stereo not drawn)	-2
NC(=O)C1CCN(C(=O)CSCc2ccccc2Cl)CC1	-16
O=C(NCc1ccncc1)c1cccc(F)c1	6
C=C(C)C(C)(C#CCN1CCCC1)OC(C)=O (stereo not drawn)	10
COc1ccc(-c2cc3nc4n(c(=O)c3s2)CCC4)cc1	71*
SMILES	RORA inh
COc1ccccc1C(=O)Nc1ccccn1	-45
CCC(C)(C)n1nnnc1C(c1ccc(N(C)C)cc1)N1CCN(C2CCCCC2)CC1 (stereo not drawn)	-14
CCOC(=O)c1cnc(=O)[nH]c1C	3
CCCc1ccc(OCc2ccc(C(=O)N3CCN(c4ccccn4)CC3)o2)c(OC)c1	-50
COC(=O)c1sc2nc(N3CCCCC3)c3c(c2c1N)CC(C)(C)N(C)C3	-1
O=P(O)(CCc1ccccn1)CN1CCCCC1	-4
Cc1cccc(-n2ncc3c(NCc4ccccc4)ncnc32)c1	-78
COc1ccc2[nH]c(C)c(CN3CCC(C)CC3)c(=O)c2c1	1
CCOc1ccc(OCC(=O)Nc2ccc(S(=O)(=O)Nc3cc(C)nc(C)n3)cc2)cc1	-5
OC1CCCCC1Sc1nc2ccccc2s1 (stereo not drawn)	-30
